PKA-R2B activ: activators of PKA-R2B holoenzyme, primary screen, biochemical, fluorescence polarization, Cy5-IP20, human; cAMP-dependent protein kinase catalytic subunit beta (Homo sapiens) + cAMP-dependent …; PKA-R2B holoenzyme dissociation; R2B truncated from residue 108, S112A mutant; 0% DMSO only, 100% 113 µM cGMP; activation, % at 11.4 µM; hit rate 0.079% among 340,000;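 active = activation above a cutoff set at the mean over all compounds plus 3 SD, cut at about 18% in these data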;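 also: higher means more holoenzyme dissociation and a rise in polarization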
Target sequence (P31323 whole entry, looked up, other chains not shown, the tested form may be a part): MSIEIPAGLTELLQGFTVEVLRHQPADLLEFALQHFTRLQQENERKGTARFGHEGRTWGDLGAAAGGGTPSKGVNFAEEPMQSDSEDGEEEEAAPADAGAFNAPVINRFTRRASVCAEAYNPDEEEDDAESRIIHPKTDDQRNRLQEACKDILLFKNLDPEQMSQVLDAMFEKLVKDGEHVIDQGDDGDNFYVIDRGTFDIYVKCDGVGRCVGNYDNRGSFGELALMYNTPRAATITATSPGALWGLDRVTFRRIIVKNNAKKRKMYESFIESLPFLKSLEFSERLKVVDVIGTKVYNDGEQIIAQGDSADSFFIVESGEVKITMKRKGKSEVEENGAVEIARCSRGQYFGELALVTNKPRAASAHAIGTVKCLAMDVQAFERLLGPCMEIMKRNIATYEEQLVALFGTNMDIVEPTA
Tb MetRS inh: T. brucei MetRS inhibitors, primary screen, biochemical, luminescence | hit rate 0.4% among 360,000 | AID 624268, 2012 | purified T. brucei MetRS, ATP depletion, Kinase-Glo luminescence | inhibition, % at 11.9 µM | methionyl-tRNA synthetase (Trypanosoma brucei brucei);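 active = inhibition above a per-plate cutoff of the control wells' mean inhibition plus 3 SD, cut at about 5.5% in these data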
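Dosing: 11.9 µM single point; system: parasite MetRS enzyme; technique: luminescence of leftover ATP; times: 15 min enzyme-compound preincubation, 2 h reaction, 10 min detection, 25 °C; replicates: each compound tested once; read-out basis: percent inhibition relative to median high and low control wells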
Cardio protect: cardioprotection against H2O2-induced cell death, primary screen, uHTS, H9c2 cells, ATPLite luminescence; hit rate 0.63% among 360,000; H9c2 cardiomyocytes, H2O2 injury protection, 2 h; protection from H2O2 cell death, % at 20 µM; AID 588492, 2011;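 active = compounds giving at least 50% protection of heart cells from peroxide-induced death in the single-dose screen, raw or plate-pattern-corrected value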
PKA-R1A act: activators of PKA-R1A holoenzyme, primary screen, biochemical, fluorescence polarization, Cy5-IP20, bovine R1A, mouse PKAc; activation, % at 11.4 µM; cAMP-dependent protein kinase type I-alpha regulatory subunit (Bos taurus) + …; PKA-R1A dissociation; scaled: DMSO 0%, 113 µM cGMP 100%; hit rate 0.083% among 340,000;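 active = percent activation above the mean of all tested compounds plus 3 SD, cut at about 19% in these data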;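 also: higher means more PKAc released from R1A so a rise in polarization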
Rin1 Abl inh: inhibitors of Rin1-Abl protein binding, primary screen, biochemical, TR-FRET; hit rate 0.4% among 360,000; AID 588664, 2011; inhibition, % at 7.35 µM; Tyrosine-protein kinase ABL1 (Homo sapiens) + Ras and Rab interactor 1 (Homo sapiens), …; in the data active = inhibition above about 5%, passing the limit was not always enough
R1A FP artifact: FP signal interference without PKA proteins, confirmation, artefact control for PKA-R1A activator project, biochemical, fluorescence polarization, triplicate; shares compounds with PKA-R1A act; Cy5-IP20 peptide alone, fluorescence polarization artifact counterscreen; activation, % at 11.4 µM; hit rate 7% among 280;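 active = mean activation over triplicate runs exceeds the adjusted cutoff derived for the parent primary screen, cut at about 19% in these data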;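 also: no PKA protein present so any polarization rise reflects compound interference; higher means stronger polarization artifact and likely false positive in parent screen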
PKA-R1A confirm: activators of PKA-R1A holoenzyme, confirmation, biochemical, fluorescence polarization, Cy5-IP20, triplicate | shares compounds with PKA-R1A act | PKA-R1A holoenzyme dissociation | activation, % at 11.4 µM | hit rate 9% among 280 | AID 504800, 2011;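 active = mean activation over replicate wells exceeds the adjusted hit threshold taken from the earlier primary screen, cut at about 20% in these data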
Of the large screens only hits and unclear results are named; the others gave an inactive call (follow-up assays come after a bar, where shown). Compounds with a hit are over-represented: about 1.5% of the library has one in this group of screens.

Cc1cc(C(=O)COC(=O)c2ccc(CO)cc2)c(C)n1CC1COc2ccccc2O1 (stereo unspecified)	PKA-R1A act 19 | R1A FP artifact inactive | PKA-R1A confirm inactive
COc1ccc(-c2cc(=O)oc3cc(OC(C)C(=O)O)ccc23)cc1 (stereo unspecified)	none
COCCCn1c(SCC(=O)NC2CCCC2)nnc1-c1ccco1	PKA-R1A act 26 | R1A FP artifact inactive | PKA-R1A confirm inactive
Cc1cc2ccccn2c1C(=O)c1ccc(Cl)c([N+](=O)[O-])c1	PKA-R1A act 20 | R1A FP artifact inactive | PKA-R1A confirm inactive
COc1ccc(NC(=O)NNC(=O)c2ccc3ccccc3c2O)c(OC)c1	none
O=C1Nc2ccccc2Cc2ccccc21	PKA-R1A act 20 | R1A FP artifact inactive | PKA-R1A confirm inactive
CCOc1cccnc1Sc1ccccc1	none
O=C1NCCCC1C(=O)N/N=C/c1cccc(Cl)c1 (stereo unspecified)	none
COc1ccc(C(=O)NC2CCCc3ccccc32)cc1[N+](=O)[O-] (stereo unspecified)	none
CC(=O)N1c2ccc(S(=O)(=O)N3CCC(C(=O)NCc4ccc(Cl)cc4)CC3)cc2CC1C (stereo unspecified)	none
COc1ccc2[nH]c(=O)c(CN(C(=O)c3ccccn3)c3ccccc3)cc2c1	PKA-R1A act 20 | R1A FP artifact inactive | PKA-R1A confirm inactive
CCCCOc1ccc(C(=O)Nn2c(-c3cccs3)nc3ccccc3c2=O)cc1	PKA-R1A act 19 | R1A FP artifact inactive | PKA-R1A confirm inactive
CC(C)[C@H](NS(=O)(=O)c1ccc2c(c1)OCCO2)C(=O)OCC(=O)Nc1ccccc1	PKA-R1A act 19 | R1A FP artifact inactive | PKA-R1A confirm inactive
O=C(COC(=O)CN1C(=O)C2CC=CCC2C1=O)Nc1cccc([N+](=O)[O-])c1 (stereo unspecified)	none
COCCCNC(=O)C1c2ccccc2Oc2ccccc21	none
CC(C)C(=O)NNC(=O)c1cc2sccc2s1	PKA-R1A act 23 | R1A FP artifact inactive | PKA-R1A confirm inactive
CCC(O)(CC)C(=O)N(Nc1ccc(C)cc1)c1ccc(C)cc1	PKA-R1A act 21 | R1A FP artifact inactive | PKA-R1A confirm inactive
CC1CCCN(CCC(=O)c2ccc(Br)cc2)C1 (stereo unspecified)	PKA-R1A act 19 | R1A FP artifact inactive | PKA-R1A confirm inactive
COc1ccc(-c2nn(C)c3sc(C(=O)NCc4ccco4)cc23)cc1OC	none
CCc1ccc(O)c(N=Cc2ccccc2O)c1	none
O=C(CSC(=S)N1CCCCC1)c1ccccc1	PKA-R1A act 20 | R1A FP artifact inactive | PKA-R1A confirm inactive
O=c1[nH]c2c(c(=O)[nH]1)CCCCCC2	none
COc1ccc(N2CCN(C3CCCN(Cc4ccc(F)cc4Cl)C3)CC2)cc1 (stereo unspecified)	none
O=C(NCc1ccccc1Cl)c1ccc(S(=O)(=O)Nc2cccc(C(F)(F)F)c2)cc1	PKA-R1A act 22 | R1A FP artifact 26 | PKA-R1A confirm 22
O=C(CCCC(=O)OCC(F)(F)C(F)F)Nc1ccccc1F	none
O=C(CN1C(=O)c2cccnc2C1=O)c1ccccc1	PKA-R1A act 20 | R1A FP artifact inactive | PKA-R1A confirm inactive
O=C(Nc1ccc(Oc2cccnc2)cc1)C1CCN(Cc2ccccc2)CC1	PKA-R1A act 19 | R1A FP artifact inactive | PKA-R1A confirm inactive
Cc1c(C(=O)NC2CCCc3ccccc32)cccc1[N+](=O)[O-] (stereo unspecified)	PKA-R1A act 23 | R1A FP artifact inactive | PKA-R1A confirm inactive
N#C/C(=C/c1ccco1)C(N)=S	PKA-R1A act 19 | R1A FP artifact inactive | PKA-R1A confirm inactive
Cc1cc(SCc2ccccc2)nc(=O)[nH]1	none
CCCn1c(SCC(=O)N2CCCC2)nc2c1c(=O)n(C)c(=O)n2C	PKA-R1A act 21 | R1A FP artifact inactive | PKA-R1A confirm inactive
CC(c1ccco1)N(C(=O)c1cccc(Br)c1)c1ccccn1 (stereo unspecified)	none
Nc1nnnn1/N=C/c1ccccn1	PKA-R1A act 21 | R1A FP artifact inactive | PKA-R1A confirm inactive
Cc1ccc2cc3c(N)c(C(=O)N4CCOCC4)sc3nc2c1	PKA-R1A act 19 | R1A FP artifact inactive | PKA-R1A confirm inactive
O=C(c1ccccc1F)N(Cc1nc2ccccc2c(=O)[nH]1)C1CCCC1	none
O=C1Nc2c(c(=O)[nH]c(=O)n2-c2ccc(F)cc2)C1(NS(=O)(=O)c1ccccc1)C(F)(F)F (stereo unspecified)	none
CC(NC(=O)Cc1ccccc1)c1ccccc1 (stereo unspecified)	PKA-R1A act 19 | R1A FP artifact inactive | PKA-R1A confirm inactive
CCOc1ccc2[nH]c3c(NCCN(C)C)ncnc3c2c1	none
O=C(CSC(=S)N1CCCC1)c1ccccc1	none
OC1(C#CCN2CCCC2)CCCCC1	none
O=C(C1=C(O)C(=O)N(Cc2ccco2)C1c1cccc(O)c1)c1ccco1 (stereo unspecified)	PKA-R1A act 20 | R1A FP artifact inactive | PKA-R1A confirm inactive
COC(=O)c1c(C)cc(OC(C)=O)c(C)c1OC(C)=O	PKA-R1A act 20 | R1A FP artifact inactive | PKA-R1A confirm inactive
COC(=O)c1cn(C(=O)c2cc(Cl)ccc2Cl)c2ccccc12	none
COc1ccc(C)c(NC(=O)NCCc2cnc[nH]2)c1	none
Cc1nc(CCNS(=O)(=O)c2cccs2)cs1	PKA-R1A act 20 | R1A FP artifact inactive | PKA-R1A confirm inactive
O=C(CSC(=S)N1CCCC1)N/N=C/c1c(O)[nH]c(=S)[nH]c1=O	none
COc1cccc(/C=N/NC(=O)CCc2ccccc2)c1	PKA-R1A act 23 | R1A FP artifact inactive | PKA-R1A confirm inactive
CC(=O)c1ccc(N2CCC(C)CC2)c(F)c1	PKA-R1A act 20 | R1A FP artifact inactive | PKA-R1A confirm inactive

Source: PubChem BioAssay (several laboratories)
